Assay results taken from ChEMBL document CHEMBL4706624, “Synthesis and evaluation of new quinazoline-benzimidazole hybrids as potent anti-microbial agents against multidrug resistant Staphylococcus aureus and Mycobacterium tuberculosis” (Eur J Med Chem, 2021).
Values after ≈ are worked out from the molar mass of the structure shown.

Experiments:
Staphylococcus aureus [1] = experiment: Antibacterial activity against methicillin-resistant Staphylococcus aureus NR10186 measured after 16 to 18 hrs; format: functional; settings: time 16-18 hrs
Procedure, shortened: (§1)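 Broth microdilution MIC. Strains grown on MHA; a single colony was grown overnight in CA-MHB at 37 °C with shaking for 18–24 h. Cultures were diluted by OD600 to ~10⁶ cfu/mL and exposed to compound at […]. Plates were incubated at 37 °C for 16-18 h. MIC = lowest concentration with no visible growth. Levofloxacin was the reference. Three independent runs, each in duplicate.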

Staphylococcus aureus [2] = experiment: Antibacterial activity against methicillin-resistant Staphylococcus aureus NR10194 measured after 16 to 18 hrs; format: functional; settings: time 16-18 hrs; procedure, shortened: as §1
Staphylococcus aureus [3] = experiment: Antibacterial activity against methicillin-resistant Staphylococcus aureus NR10129 measured after 16 to 18 hrs; format: functional; settings: time 16-18 hrs; procedure, shortened: as §1
Staphylococcus aureus [4] = experiment: Antibacterial activity against vancomycin-resistant Staphylococcus aureus VRS4 measured after 16 to 18 hrs; format: functional; settings: time 16-18 hrs; procedure, shortened: as §1
Staphylococcus aureus [5] = experiment: Antibacterial activity against methicillin-resistant Staphylococcus aureus NR10191 measured after 16 to 18 hrs; format: functional; settings: time 16-18 hrs; procedure, shortened: as §1
Staphylococcus aureus [6] = experiment: Antibacterial activity against methicillin-resistant Staphylococcus aureus NR10193 measured after 16 to 18 hrs; format: functional; settings: time 16-18 hrs; procedure, shortened: as §1
Staphylococcus aureus [7] = experiment: Antibacterial activity against vancomycin-resistant Staphylococcus aureus VRS1 measured after 16 to 18 hrs; format: functional; settings: time 16-18 hrs; procedure, shortened: as §1
Staphylococcus aureus [8] = experiment: Antibacterial activity against methicillin-resistant Staphylococcus aureus NR10192 measured after 16 to 18 hrs; format: functional; settings: time 16-18 hrs; procedure, shortened: as §1
Staphylococcus aureus [9] = experiment: Antibacterial activity against methicillin-resistant Staphylococcus aureus NR10198 measured after 16 to 18 hrs; format: functional; settings: time 16-18 hrs; procedure, shortened: as §1
Staphylococcus aureus [10] = experiment: Antibacterial activity against vancomycin-resistant Staphylococcus aureus VRS12 measured after 16 to 18 hrs; format: functional; settings: time 16-18 hrs; procedure, shortened: as §1
Staphylococcus aureus [11] = experiment: Antibacterial activity against methicillin-sensitive Staphylococcus aureus ATCC 29213 measured after 16 to 18 hrs; format: functional; settings: time 16-18 hrs; procedure, shortened: as §1
Staphylococcus aureus [12] = experiment: Antibacterial activity against methicillin-resistant Staphylococcus aureus NR119 measured after 16 to 18 hrs; format: functional; settings: time 16-18 hrs; procedure, shortened: as §1
Staphylococcus aureus [13] = experiment: Antibacterial activity against methicillin-resistant Staphylococcus aureus NR100 measured after 16 to 18 hrs; format: functional; settings: time 16-18 hrs; procedure, shortened: as §1
[14] = system: Mycobacterium tuberculosis; experiment: Antitubercular activity against Mycobacterium tuberculosis H37Rv ATCC 27294 measured after 7 days by broth microdilution method; format: functional; settings: H37Rv ATCC 27294, 168 h, time 7 day
Procedure, shortened: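 H37Rv in Middlebrook 7H9 with 10% ADC, 0.2% glycerol, 0.05% Tween-80. Inoculum ~10⁶ cfu/mL set by OD600. Twofold serial dilutions, 0.0064–0.00005 g/100 mL. Incubated at 37 °C for 7 days, then Presto blue resazurin read-out. MIC = lowest concentration inhibiting visible growth. Triplicate runs, each in duplicate.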

Acinetobacter baumannii = experiment: Antibacterial activity against Acinetobacter baumannii BAA1605 measured after 16 to 18 hrs; format: functional; settings: time 16-18 hrs; procedure, shortened: as §1
Pseudomonas aeruginosa = experiment: Antibacterial activity against Pseudomonas aeruginosa ATCC 27853 measured after 16 to 18 hrs; format: functional; settings: time 16-18 hrs; procedure, shortened: as §1
[15] = system: Mycolicibacterium fortuitum; experiment: Antimycobacterial activity against Mycobacterium fortuitum ATCC 6841 by broth microdilution method; format: functional
Procedure, shortened: (§2)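 Broth microdilution MIC in Middlebrook 7H9 with 10% ADC-Tween-80 (BSA, dextrose, 0.2% glycerol, 0.05% Tween-80). Inoculum ~10⁶ cfu/mL set by OD600. Compounds were twofold serially diluted, 0.0064–0.00005 g/100 mL (DMSO stocks). Presto blue resazurin dye was used as read-out. MIC = lowest concentration inhibiting visible growth. Triplicate runs, each in duplicate.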

Staphylococcus aureus [16] = experiment: Antibacterial activity against Staphylococcus aureus ATCC 29213 measured after 16 to 18 hrs; format: functional; settings: time 16-18 hrs; procedure, shortened: as §1
Escherichia coli = experiment: Antibacterial activity against Escherichia coli ATCC 25922 measured after 16 to 18 hrs; format: functional; settings: time 16-18 hrs; procedure, shortened: as §1
Klebsiella pneumoniae = experiment: Antibacterial activity against Klebsiella pneumoniae BAA-1705 measured after 16 to 18 hrs; format: functional; settings: ATCC BAA-1705, time 16-18 hrs; procedure, shortened: as §1
[17] = system: Mycobacteroides abscessus; experiment: Antimycobacterial activity against Mycobacterium abscessus ATCC 19977 by broth microdilution method; format: functional; procedure, shortened: as §2
Mycobacteroides chelonae = experiment: Antimycobacterial activity against Mycobacterium chelonae ATCC 35752 by broth microdilution method; format: functional; procedure, shortened: as §2
[18] = Selectivity index, ratio of CC50 for cytotoxicity against African green monkey Vero cells to MIC for antibacterial activity against Staphylococcus aureus ATCC 29213; format: toxicity, cell-based; settings: read-out: Selectivity Index
Procedure, shortened: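 SI = Vero CC50 (MTT, 72 h) divided by MIC against S. aureus ATCC 29213 (CA-MHB broth microdilution, 16-18 h, 37 °C).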

[19] = Cytotoxicity against African green monkey Vero cells assessed as reduction in cell viability measured after 72 hrs by MTT assay; format: cell-based; settings: chlorocebus sabaeus
Procedure, shortened: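 Vero cells (ATCC CCL-81), ~10³ cells/well, held 24 h at 37 °C in 5% CO₂. Compound at 100–5 mg/L for 72 h. MTT was added for 4 h, formazan dissolved in DMSO, OD read at 540 nm. CC50 = concentration giving 50% viability reduction. Doxorubicin was the positive control. Triplicate.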

For `COc1cccc(OC)c1C(=O)N[C@@H]1C(=O)N2[C@@H]1SC(C)(C)[C@@H]2C(=O)O` [METHICILLIN], the MIC (Staphylococcus aureus [1]) was > 64 µg/mL, the MIC (Staphylococcus aureus [2]) was 32 µg/mL (≈ 84.1 µM) and the MIC (Staphylococcus aureus [3]) was > 64 µg/mL. The MIC (Staphylococcus aureus [4]) was > 64 µg/mL, the MIC (Staphylococcus aureus [5]) was > 64 µg/mL and the MIC (Staphylococcus aureus [6]) was > 64 µg/mL. The MIC (Staphylococcus aureus [7]) was > 64 µg/mL, the MIC (Staphylococcus aureus [8]) was > 64 µg/mL and the MIC (Staphylococcus aureus [9]) was > 64 µg/mL. The MIC (Staphylococcus aureus [10]) was > 64 µg/mL, the MIC (Staphylococcus aureus [11]) was 1 µg/mL (≈ 2.63 µM) and the MIC (Staphylococcus aureus [12]) was > 64 µg/mL. For the same compound, the MIC (Staphylococcus aureus [13]) was > 64 µg/mL.
`CCCCCCCCCC(=O)N[C@@H](Cc1c[nH]c2ccccc12)C(=O)N[C@H](CC(N)=O)C(=O)N[C@@H](CC(=O)O)C(=O)N[C@@H]1C(=O)NCC(=O)N[C@@H](CCCN)C(=O)N[C@@H](CC(=O)O)C(=O)N[C@H](C)C(=O)N[C@@H](CC(=O)O)C(=O)NCC(=O)N[C@H](CO)C(=O)N[C@@H]([C@H](C)CC(=O)O)C(=O)N[C@@H](CC(=O)c2ccccc2N)C(=O)O[C@@H]1C` showed an MIC (Staphylococcus aureus [1]) of 0.5 µg/mL (≈ 0.309 µM), an MIC (Staphylococcus aureus [2]) of 0.5 µg/mL (≈ 0.309 µM) and an MIC (Staphylococcus aureus [3]) of 0.5 µg/mL (≈ 0.309 µM). For the same compound, the MIC (Staphylococcus aureus [4]) was 0.5 µg/mL (≈ 0.309 µM), the MIC (Staphylococcus aureus [5]) was 1 µg/mL (≈ 0.617 µM) and the MIC (Staphylococcus aureus [6]) was 1 µg/mL (≈ 0.617 µM). The MIC (Staphylococcus aureus [7]) was 1 µg/mL (≈ 0.617 µM), the MIC (Staphylococcus aureus [8]) was 1 µg/mL (≈ 0.617 µM) and the MIC (Staphylococcus aureus [9]) was 0.5 µg/mL (≈ 0.309 µM). The MIC (Staphylococcus aureus [10]) was 0.5 µg/mL (≈ 0.309 µM), the MIC (Staphylococcus aureus [11]) was 1 µg/mL (≈ 0.617 µM) and the MIC (Staphylococcus aureus [12]) was 1 µg/mL (≈ 0.617 µM). The MIC (Staphylococcus aureus [13]) was 1 µg/mL (≈ 0.617 µM).
`CC[C@@H](CO)NCCN[C@@H](CC)CO` [ETHAMBUTOL] showed an MIC [14] of 1 µg/mL (≈ 4.89 µM).
With `O=C(Nc1ccc2nc(-c3ccc(Br)cc3F)[nH]c2c1)c1ccc(Nc2nc(-c3ccccc3)nc3ccccc23)cc1` the MIC (Acinetobacter baumannii) was > 64 µg/mL, the MIC (Pseudomonas aeruginosa) was > 64 µg/mL and the MIC [15] was > 64 µg/mL. For the same compound, the MIC (Staphylococcus aureus [16]) was 64 µg/mL (≈ 102 µM), the MIC (Escherichia coli) was > 64 µg/mL and the MIC (Klebsiella pneumoniae) was > 64 µg/mL. For the same compound, the MIC [17] was > 64 µg/mL, the MIC [14] was > 64 µg/mL and the MIC (Mycobacteroides chelonae) was > 64 µg/mL.
With `Clc1ccc(-c2nc(Nc3ccc(-c4nc5cc(Cl)ccc5[nH]4)cc3)c3ccccc3n2)cc1` the MIC (Acinetobacter baumannii) was > 64 µg/mL, the MIC (Pseudomonas aeruginosa) was > 64 µg/mL and the MIC (Staphylococcus aureus [16]) was > 64 µg/mL. For the same compound, the MIC (Escherichia coli) was > 64 µg/mL and the MIC (Klebsiella pneumoniae) was > 64 µg/mL.
For `CN[C@@H]1[C@H](O[C@H]2[C@H](O[C@H]3[C@H](O)[C@@H](O)[C@H](N=C(N)N)[C@@H](O)[C@@H]3N=C(N)N)O[C@@H](C)[C@]2(O)C=O)O[C@@H](CO)[C@H](O)[C@H]1O` [STREPTOMYCIN], the MIC [14] was 1 µg/mL (≈ 1.72 µM).
Compound `C[C@@H](O)[C@H]1C(=O)N2C(C(=O)O)=C(S[C@@H]3CN[C@H](C(=O)N(C)C)C3)[C@H](C)[C@H]12` [MEROPENEM] has an MIC (Staphylococcus aureus [1]) of 8 µg/mL (≈ 20.9 µM), an MIC (Staphylococcus aureus [2]) of 1 µg/mL (≈ 2.61 µM) and an MIC (Staphylococcus aureus [3]) of 4 µg/mL (≈ 10.4 µM). For the same compound, the MIC (Staphylococcus aureus [4]) was 64 µg/mL (≈ 167 µM), the MIC (Staphylococcus aureus [5]) was 64 µg/mL (≈ 167 µM) and the MIC (Staphylococcus aureus [6]) was 64 µg/mL (≈ 167 µM). For the same compound, the MIC (Staphylococcus aureus [7]) was 64 µg/mL (≈ 167 µM), the MIC (Staphylococcus aureus [8]) was 64 µg/mL (≈ 167 µM) and the MIC (Staphylococcus aureus [9]) was 4 µg/mL (≈ 10.4 µM). The MIC (Staphylococcus aureus [10]) was 16 µg/mL (≈ 41.7 µM), the MIC (Staphylococcus aureus [11]) was 0.0625 µg/mL (≈ 0.163 µM) and the MIC (Staphylococcus aureus [12]) was 64 µg/mL (≈ 167 µM). The MIC (Staphylococcus aureus [13]) was 32 µg/mL (≈ 83.4 µM).
Compound `O=C(Nc1ccc(Nc2nc(-c3ccccc3)nc3ccccc23)cc1)c1cc(Br)ccc1Cl` has an MIC [14] of 4 µg/mL (≈ 7.55 µM).
`NNC(=O)c1ccncc1` [ISONIAZID] showed an MIC [14] of 0.03 µg/mL (≈ 0.219 µM).
In the case of `O=[N+]([O-])c1ccc2[nH]c(-c3ccc(Nc4nc(-c5ccccc5)nc5ccccc45)cc3)nc2c1`, the MIC (Acinetobacter baumannii) is reported as > 64 µg/mL, the MIC (Pseudomonas aeruginosa) is reported as > 64 µg/mL and the MIC [15] is reported as > 64 µg/mL. The selectivity ratio [18] was 12.5, the MIC (Staphylococcus aureus [16]) was > 64 µg/mL and the MIC (Escherichia coli) was > 64 µg/mL. The CC50 at 72 h [19] was 100 µg/mL (≈ 218 µM), the MIC (Klebsiella pneumoniae) was > 64 µg/mL and the MIC [17] was > 64 µg/mL. For the same compound, the MIC [14] was 8 µg/mL (≈ 17.4 µM) and the MIC (Mycobacteroides chelonae) was > 64 µg/mL.
With `FC(F)(F)c1nc2ccc(Nc3nc(-c4cccs4)nc4ccccc34)cc2[nH]1` the MIC (Acinetobacter baumannii) was > 64 µg/mL, the MIC (Pseudomonas aeruginosa) was > 64 µg/mL and the MIC [15] was > 64 µg/mL. For the same compound, the MIC (Staphylococcus aureus [16]) was 64 µg/mL (≈ 156 µM), the MIC (Escherichia coli) was > 64 µg/mL and the MIC (Klebsiella pneumoniae) was > 64 µg/mL. The MIC [17] was > 64 µg/mL, the MIC [14] was 64 µg/mL (≈ 156 µM) and the MIC (Mycobacteroides chelonae) was > 64 µg/mL.
